Test [1] has as its target T1, Transient receptor potential cation channel subfamily V member 1 (Homo sapiens, UniProt Q8NER1). Kind of test: Percentage efficacy against human transient receptor potential vanilloid 1 receptor (n=3). In outline:
(§1)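 FLIPR Ca2+ flux in HEK293 cells stably expressing human TRPV1 or rat TRPV1, grown in DMEM with 10% FBS. Cells were seeded, incubated overnight, then loaded with 4 µM Fluo-3/AM and 0.01% Pluronic-F127 for 60 min at room temperature. Assay buffer was HEPES-buffered saline with 2 mM CaCl2, pH 7.45. Intracellular Ca2+ was read during compound exposure, 0.3 nM–30 µM in half-log steps. Signal was basal-subtracted, taking the smaller of the peak and end-of-incubation values.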

The target of test [2] is Transient receptor potential cation channel subfamily V member 1 (Rattus norvegicus) (UniProt O35433). Kind of test: Percentage efficacy against rat transient receptor potential vanilloid 1 receptor (n=3). An outline of the steps:
as §1

Test [3] addresses T1, Transient receptor potential cation channel subfamily V member 1. The test can be described thus: Effective concentration against human transient receptor potential vanilloid 1 receptor (n=6). In outline: (§2)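 HEK293 cells stably expressing human or rat TRPV1 were loaded with 4 µM Fluo-3/AM for 60 min at room temperature. Cells were held in HEPES buffer, pH 7.45, with 2 mM CaCl2. Capsaicin-like Ca2+ flux was read on FLIPR with compounds up to 30 µM. Counts were basal-subtracted. Values came from a four-parameter Hill fit, as mean ± SEM.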

Test [4] concerns the target T2, Transient receptor potential cation channel subfamily V member 1 (Rattus norvegicus, UniProt O35433). The test can be described thus: Effective concentration against rat transient receptor potential vanilloid 1 receptor (n=6). An outline of the steps:
as §2

Test [5] concerns the target T2, Transient receptor potential cation channel subfamily V member 1. Kind of test: Inhibition of rat transient receptor potential vanilloid 1 receptor (n=2). In outline:
(§3)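 FLIPR Ca2+ influx in Fluo-3-loaded HEK293 cells stably expressing human or rat TRPV1. Compound was added at 0.3 nM–30 µM final, in half-log steps, for 3 min before capsaicin. Signal was the smaller of peak and end fluorescence after basal subtraction. IC50 came from a four-parameter logistic fit.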

The target in test [6] is T1, Transient receptor potential cation channel subfamily V member 1. The test can be described thus: In vitro inhibition of anandamide activated human TRPV1 receptor in [Ca2+] influx assay.
For test [7] the target is unchanged. The test can be described thus: Inhibition of human transient receptor potential vanilloid 1 receptor (n=6). An outline of the steps: (§4)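 FLIPR Ca2+ influx in Fluo-3-loaded HEK293 cells stably expressing human or rat TRPV1. Compound was added at 0.3 nM–30 µM final, in half-log steps, for 3 min before capsaicin. Capsaicin was 15 nM final for human; for rat it was 15 nM, or 100 nM in later runs. Signal was the smaller of peak and end fluorescence after basal subtraction. IC50 came from a four-parameter logistic fit.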

The target in test [8] is T2, Transient receptor potential cation channel subfamily V member 1. The test can be described thus: Inhibition of rat transient receptor potential vanilloid 1 receptor (n=3). In outline:
as §4

Test [9] concerns the target T1, Transient receptor potential cation channel subfamily V member 1. Kind of test: Inhibition of human transient receptor potential vanilloid 1 receptor (n=4). In outline:
as §3

Test [10] has as its target T2, Transient receptor potential cation channel subfamily V member 1. Kind of test: Inhibition of rat transient receptor potential vanilloid 1 receptor (n=4). An outline of the steps: as §4
Test [11] has the same target. The test can be described thus: Effective concentration against rat transient receptor potential vanilloid 1 receptor (n=3). An outline of the steps:
as §2

The target of test [12] is T1, Transient receptor potential cation channel subfamily V member 1. The test can be described thus: Inhibition of human transient receptor potential vanilloid 1 receptor (n=3). An outline of the steps:
as §3

Test [13] shares this target. Kind of test: Effective concentration against human transient receptor potential vanilloid 1 receptor (n=6); Inactive. In outline:
as §2

Test [14] shares this target. Kind of test: Inhibition of human transient receptor potential vanilloid 1 receptor (n=2). An outline of the steps:
as §4

Test [15] shares this target. Kind of test: In vitro inhibition of PMA-activated human TRPV1 receptor in [Ca2+] influx assay. An outline of the steps:
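Human TRPV1-HEK293 cells were loaded with Fluo-3 and preincubated with compound for 3 min. They were then stimulated with 300 nM PMA, and fluorescence was monitored for 5–10 min on FLIPR. IC50 came from a four-parameter logistic fit.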

For test [16] the target is unchanged. The test can be described thus: Inhibition of human transient receptor potential vanilloid 1 receptor (n=5). In outline:
as §4

Test [17] deals with T2, Transient receptor potential cation channel subfamily V member 1. The test can be described thus: In vitro inhibition of acid activated rat TRPV1 receptor in [Ca2+] influx assay. An outline of the steps:
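Rat TRPV1-HEK293 cells loaded with Fluo-3 were challenged for about 5 min with pH 5.8–6.0 solution to raise basal Ca2+.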

For test [18], the species on record is Rattus norvegicus. The test can be described thus: Effective dose to produce maximal thermal desensitization in rat at 5 ug.
Test [19] concerns the target T1, Transient receptor potential cation channel subfamily V member 1. Kind of test: Effective concentration against human transient receptor potential vanilloid 1 receptor (n=2). An outline of the steps:
as §2

The target of test [20] is T2, Transient receptor potential cation channel subfamily V member 1. Kind of test: Effective concentration against rat transient receptor potential vanilloid 1 receptor (n=2). An outline of the steps:
as §2

Test [21] has as its target T1, Transient receptor potential cation channel subfamily V member 1. The test can be described thus: Percentage efficacy against human transient receptor potential vanilloid 1 receptor (n=2). An outline of the steps: as §1
Test [22] has the same target. The test can be described thus: Effective concentration against human transient receptor potential vanilloid 1 receptor (n=3). An outline of the steps:
as §2

pEC50, pIC50: −log10 of the molar value. Values joined by “and” are separate entries in the source; they are usually repeats but may differ in a detail not shown here. Equal entries are not always repeated.

T2 sequence (O35433 whole entry): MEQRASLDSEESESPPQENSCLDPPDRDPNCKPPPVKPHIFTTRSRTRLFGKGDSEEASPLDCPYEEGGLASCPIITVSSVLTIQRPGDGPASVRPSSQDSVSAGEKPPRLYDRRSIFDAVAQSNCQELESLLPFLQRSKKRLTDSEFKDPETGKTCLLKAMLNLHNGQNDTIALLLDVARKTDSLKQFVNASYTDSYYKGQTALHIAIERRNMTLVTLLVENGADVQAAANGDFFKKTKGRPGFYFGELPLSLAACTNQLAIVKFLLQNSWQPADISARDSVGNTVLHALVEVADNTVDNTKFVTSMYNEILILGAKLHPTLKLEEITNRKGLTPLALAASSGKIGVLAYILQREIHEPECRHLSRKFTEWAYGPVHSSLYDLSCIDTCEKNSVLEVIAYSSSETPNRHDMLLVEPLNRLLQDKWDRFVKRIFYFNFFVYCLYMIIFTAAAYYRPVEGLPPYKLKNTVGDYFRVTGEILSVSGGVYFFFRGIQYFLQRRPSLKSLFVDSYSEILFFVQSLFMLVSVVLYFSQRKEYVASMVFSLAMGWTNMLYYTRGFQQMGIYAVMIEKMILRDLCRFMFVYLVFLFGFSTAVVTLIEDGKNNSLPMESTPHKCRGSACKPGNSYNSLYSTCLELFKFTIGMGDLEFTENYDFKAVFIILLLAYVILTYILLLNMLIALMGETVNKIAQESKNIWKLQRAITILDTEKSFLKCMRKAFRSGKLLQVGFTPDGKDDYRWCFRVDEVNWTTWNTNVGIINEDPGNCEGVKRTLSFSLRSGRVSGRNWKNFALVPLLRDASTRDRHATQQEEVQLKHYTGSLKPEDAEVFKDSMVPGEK
Transient receptor potential cation channel subfamily V member 1 (Rattus norvegicus), sequence (O35433 whole entry): as above
T1 sequence (Q8NER1 whole entry): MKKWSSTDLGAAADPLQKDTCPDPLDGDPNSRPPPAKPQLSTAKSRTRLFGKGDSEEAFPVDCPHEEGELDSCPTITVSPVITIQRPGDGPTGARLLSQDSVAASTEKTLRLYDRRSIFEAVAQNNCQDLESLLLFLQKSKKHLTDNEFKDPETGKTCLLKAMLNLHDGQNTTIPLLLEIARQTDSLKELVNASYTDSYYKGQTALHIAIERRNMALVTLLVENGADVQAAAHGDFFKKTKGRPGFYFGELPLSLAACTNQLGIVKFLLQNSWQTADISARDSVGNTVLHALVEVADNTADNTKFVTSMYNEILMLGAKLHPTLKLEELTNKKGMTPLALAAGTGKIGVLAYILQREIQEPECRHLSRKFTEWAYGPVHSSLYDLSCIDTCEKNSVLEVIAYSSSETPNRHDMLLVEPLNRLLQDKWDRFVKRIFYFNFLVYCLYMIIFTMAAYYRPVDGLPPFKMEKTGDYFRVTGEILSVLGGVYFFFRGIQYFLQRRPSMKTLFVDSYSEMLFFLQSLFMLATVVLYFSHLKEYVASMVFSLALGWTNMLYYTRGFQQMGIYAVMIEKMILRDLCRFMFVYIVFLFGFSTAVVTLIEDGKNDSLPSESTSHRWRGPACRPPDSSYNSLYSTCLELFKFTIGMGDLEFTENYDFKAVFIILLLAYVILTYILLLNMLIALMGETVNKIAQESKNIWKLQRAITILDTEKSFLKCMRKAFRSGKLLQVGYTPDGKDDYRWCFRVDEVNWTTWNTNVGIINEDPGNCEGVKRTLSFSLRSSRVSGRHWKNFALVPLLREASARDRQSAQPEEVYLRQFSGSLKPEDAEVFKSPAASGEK

A word on the pEC50: it is −log10 of the EC50, conventionally taken in molar units. In the case of `O=C(Nc1ccc(Cl)cc1)N1CCN(c2ccncc2)CC1`, the Efficacy in test [1] is 100%; in test [2], above 40%. Further, the pEC50 is 5.14 in test [3] and 5.44 in test [4].

As usually defined, the pIC50 is the negative decadic logarithm of the IC50, by convention in mol/L. Higher therefore signals a low IC50. `O=C(Nc1ccc(C(F)(F)F)cc1)NC1CCN(c2ncccc2C(F)(F)F)CC1` showed a negative-log IC50 (pIC50) in [5] of 5.36.

As to `O=C(Nc1ccc([N+](=O)[O-])cc1)N1CCN(c2ncccc2C(F)(F)F)CC1`, the negative logarithm of the IC50 (pIC50) was 8.22 and 8.40 and 8.52 in [6]; 7.13 in test [7]; 7.00 in [8].

`CC1CN(c2ncccc2C(F)(F)F)CCN1C(=O)Nc1ccc(C(F)(F)F)cc1` (stereo not given): the negative logarithm of the IC50 (pIC50) in test [9] was 7.19; in test [10], 6.98.

Turning to `Cc1cccnc1N1CCN(C(=O)Nc2ccc(Cl)cc2)CC1`, the negative-log IC50 (pIC50) in test [9] is 6.95; in test [8] it was 6.39.

Consider `O=C(Nc1cccc2cnccc12)N1CCN(c2ncccc2C(F)(F)F)CC1`, for which the pEC50 in [11] is 5.14. The same molecule yielded an Efficacy in [2] of 11%. Also, the negative logarithm of the IC50 (pIC50) in [9] is 5.64; in test [8], below 5.00.

On to `O=C(Nc1ccc(C(F)(F)F)cc1)N1CCN(c2ncccc2C(F)(F)F)CC1`, for which, in [10], the pIC50 was 7.05.

`O=C(Nc1ccc(C(F)(F)F)cc1)N1CCN(c2ccccn2)CC1` showed a pIC50 in [8] of 6.06.

On to `Cc1cccnc1N1CCN(C(=O)Nc2ccc(C(F)(F)F)cc2)CC1`, for which the negative-log IC50 (pIC50) in [12] was 6.54; in test [8], 6.71.

As to `CC1CN(c2ncccc2C(F)(F)F)CC(C)N1C(=O)Nc1ccc(C(F)(F)F)cc1` (stereo not given), the negative logarithm of the IC50 (pIC50) in [9] was 5.61; in test [8], 5.43.

Regarding `O=C(Nc1ccc2ncccc2c1)N1CCN(c2ncccc2C(F)(F)F)CC1`, the pIC50 in [5] was 5.40; in test [9], 6.04.

As for `O=C(Nc1ccc(C(F)(F)F)cc1)NC1CCN(c2ncccc2C(F)(F)F)C1` (stereo not given), the negative logarithm of the IC50 (pIC50) was below 5.00 in test [12] and 4.88 in test [8]. The negative logarithm of the EC50 (pEC50) in test [13] was below 5.00.

For the molecule `O=C(Nc1ccc(C(F)(F)F)cc1)C1CCN(c2ncccc2C(F)(F)F)CC1`, the negative-log IC50 (pIC50) was below 5.00 in [5] and 6.02 in test [14].

One may read the IC50 as the concentration at which inhibition is half-maximal. A low value points to greater potency in that assay. As for `Oc1cc2c(cc1O)CN(C(=S)NCCc1ccc(Cl)cc1)CCC2` [CAPSAZEPINE], the pIC50 in [5] was 6.44; in test [15], 8.30 and 8.52; in test [16] it was 7.13; in [17] it was 7.89. Further, the IC50 in test [6] is 4 nM and 3 nM (2×).

Take `O=C(Nc1ccc(C(F)(F)F)cc1)N1CC2CC1CN2c1ncccc1C(F)(F)F` (stereo not given): the pIC50 in [5] and in [9] was below 5.00 throughout.

Turning to `COc1cc(CNC(=O)CCCC/C=C/C(C)C)ccc1O` [CAPSAICIN], in [18], the ED50 turned out to be 3 µg.

As to `O=C(Nc1cnc2ccccc2c1)N1CCN(c2ncccc2C(F)(F)F)CC1`, the pIC50 in test [16] is 6.28; in [8], 5.64.

As for `O=C(Nc1cc2ccccc2cn1)N1CCN(c2ncccc2C(F)(F)F)CC1`, the pIC50 was 6.00 in test [5] and 6.44 in test [12].

In the case of `O=C(Nc1ccc(C(F)(F)F)cc1)N1CCCN(c2ncccc2C(F)(F)F)CC1`, the pIC50 was 5.93 in test [5] and 6.27 in test [12].

Consider `Cc1ccccc1C1CCN(C(=O)Nc2ccc(C(F)(F)F)cc2)CC1`, for which the values for the Efficacy in test [2] and in test [21] were 86% and 8%, respectively. The figures for the pEC50 in test [19] and in test [20] were 5.71 and 5.76, respectively.

In [11], `O=C(Nc1ccc(C(F)(F)F)cc1)N1CCN(c2cccnc2)CC1` gave a negative logarithm of the EC50 (pEC50) of 5.57. Moreover, the Efficacy in [2] was 18%. This molecule also had a negative logarithm of the IC50 (pIC50) in test [12] of 5.30.

Regarding `Cc1cccnc1C1CCN(C(=O)Nc2ccc(C(F)(F)F)cc2)CC1`, the figures for the pIC50 in test [9] and in [10] were 5.66 and 6.41, respectively. In test [20], this molecule gave a pEC50 of 5.71.

`O=C(Nc1ccccn1)N1CCN(c2ncccc2C(F)(F)F)CC1`: the negative logarithm of the IC50 (pIC50) in test [14] is 4.92; in [8], below 5.00.

`O=C(Nc1cccc2cccnc12)N1CCN(c2ncccc2C(F)(F)F)CC1`: the pIC50 in [7] was 5.09; in test [8] it was 4.83.

Turning to `O=C(Nc1cccc2ncccc12)N1CCN(c2ncccc2C(F)(F)F)CC1`, the Efficacy in test [1] worked out at 36%; in [2], 2%. For the same molecule, the results for the negative-log EC50 (pEC50) in test [22] and in [4] were 5.28 and 5.08, respectively.

For the molecule `O=C(Nc1ccncc1)N1CCN(c2ncccc2C(F)(F)F)CC1`, the pEC50 in [11] is 5.89; in test [22], 5.94. Further, the Efficacy in test [1] came out at 120%; in test [2], 100%.

The record behind these values is ChEMBL document CHEMBL1142724 (J Med Chem, 2005).
